Only some compounds are listed: those with a hit (about 1.4% of all), similar ones and a draw of the others.
PLC-gamma1 inh – PLC-gamma1 enzyme inhibitors, primary screen, biochemical, fluorescence, purified enzyme; 1-phosphatidylinositol 4,5-bisphosphate phosphodiesterase gamma-1 (Homo sapiens), P19174; fluorogenic substrate; inhibition, % at 12.2 µM; 0.84% of 370,000 active; AID 720700, 2013; in the data active = inhibition above about 9.5%
Target sequence (P19174 whole entry, looked up): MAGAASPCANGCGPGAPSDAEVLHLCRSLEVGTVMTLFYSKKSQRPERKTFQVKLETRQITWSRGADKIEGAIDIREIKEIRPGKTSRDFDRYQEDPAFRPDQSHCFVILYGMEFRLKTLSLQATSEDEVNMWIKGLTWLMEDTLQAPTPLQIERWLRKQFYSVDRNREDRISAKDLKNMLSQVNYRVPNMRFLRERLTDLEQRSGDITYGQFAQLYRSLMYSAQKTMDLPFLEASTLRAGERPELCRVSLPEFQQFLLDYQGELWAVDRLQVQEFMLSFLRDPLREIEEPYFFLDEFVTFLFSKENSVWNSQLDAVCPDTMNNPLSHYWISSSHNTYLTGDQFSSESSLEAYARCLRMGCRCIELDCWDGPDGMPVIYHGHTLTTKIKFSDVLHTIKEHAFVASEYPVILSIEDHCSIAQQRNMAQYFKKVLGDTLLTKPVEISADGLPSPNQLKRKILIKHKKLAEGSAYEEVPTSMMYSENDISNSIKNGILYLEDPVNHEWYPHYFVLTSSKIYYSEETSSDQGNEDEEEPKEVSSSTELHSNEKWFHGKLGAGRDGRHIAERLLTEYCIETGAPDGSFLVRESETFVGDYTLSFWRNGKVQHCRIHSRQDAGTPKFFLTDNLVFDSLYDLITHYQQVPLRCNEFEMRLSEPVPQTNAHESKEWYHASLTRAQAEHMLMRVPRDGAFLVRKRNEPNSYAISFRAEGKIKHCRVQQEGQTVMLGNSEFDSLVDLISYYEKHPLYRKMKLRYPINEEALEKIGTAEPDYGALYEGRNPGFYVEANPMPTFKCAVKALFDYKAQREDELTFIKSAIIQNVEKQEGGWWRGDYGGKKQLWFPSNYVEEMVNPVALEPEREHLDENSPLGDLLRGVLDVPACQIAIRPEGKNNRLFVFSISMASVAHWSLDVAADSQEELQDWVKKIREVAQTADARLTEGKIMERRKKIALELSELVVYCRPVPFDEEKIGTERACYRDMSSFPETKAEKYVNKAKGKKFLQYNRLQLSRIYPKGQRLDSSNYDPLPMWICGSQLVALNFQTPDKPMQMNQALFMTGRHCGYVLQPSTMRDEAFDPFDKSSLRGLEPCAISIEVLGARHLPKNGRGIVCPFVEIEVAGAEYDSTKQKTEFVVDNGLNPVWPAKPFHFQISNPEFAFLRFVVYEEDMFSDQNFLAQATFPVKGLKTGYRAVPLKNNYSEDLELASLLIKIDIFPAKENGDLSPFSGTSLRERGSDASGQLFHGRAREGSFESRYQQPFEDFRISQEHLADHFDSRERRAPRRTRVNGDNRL
DDE Tn7 FP inh – inhibitors of Tn7 peptide binding to fibrin DD(E), primary screen, biochemical, fluorescence polarization, human fibrin, Tn7 probe; Fibrinogen beta chain (Homo sapiens), P02675; FP displacement of FITC-Tn7 peptide from fibrin DD(E); 0% = median of compound wells per plate; inhibition, % at 8.3 µM; 0.13% of 370,000 active; AID 720508, 2013;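 active = inhibition above the mean of compounds falling within the control limits plus 3 SD of them, cut at about 14% in these data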;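 note: 0% = plate median of compound wells and 100% = 10 µM Aha-Tn7 peptide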
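assay system = human clot-derived fibrin DD(E) complex | quantity = Fibrin-DD(E) at 2 µM final | timing = 10 min preincubation, 3 h with tracer, room temperature | signal = fluorescence polarization | measure = percent inhibition | benchmarks = high control wells with 10 µM unlabelled Aha-Tn7 peptide (full inhibition) | replicates = singlicate testing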
PLC-beta3 inh – human PLC-beta3 inhibitors, primary screen, biochemical, fluorescence | inhibition, % at 12.2 µM | 0.18% of 370,000 active | 1-phosphatidylinositol 4,5-bisphosphate phosphodiesterase beta-3 (Homo sapiens), Q01970 | Purified PLC-beta3, fluorogenic substrate;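 note: 0% = median of compound wells on plate and 100% = full blocker control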
FID counter – compounds displacing fluorescent DNA intercalator, primary screen, artefact control for HCV NS3 helicase inhibitor project, biochemical, FID fluorescence; AID 1845, 2009; 0.17% of 290,000 active; DNA fluorescent intercalator displacement; inhibition, % at 7.9 µM; in the data active = inhibition above about 37%;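 note: 0% = vehicle and 100% = reference compound; higher means more ethidium bromide displaced from hairpin DNA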
Tn6 DDE FP – inhibitors of Tn6 peptide binding to fibrin DD(E), primary screen, biochemical, fluorescence polarization, human fibrin, Tn6 probe; Fibrin DD(E) TRITC-Tn6 fluorescence polarization displacement; inhibition, % at 8.3 µM; 0.21% of 370,000 active; AID 720509, 2013;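 active = inhibition above a per-campaign cutoff: mean of compounds within control limits plus 3 SD, cut at about 15% in these data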;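 note: 0% = median of all compound wells on the plate and 100% = blocking peptide control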
PLCg1 ctr – PLC-gamma1 enzyme inhibitors, counter-screen for PLC-beta3 inhibitor project, biochemical, fluorescence; 3.1% of 3,300 active; purified PLC-gamma1, fluorogenic substrate; inhibition, % at 12.3 µM; shares compounds with PLC-gamma1 inh; in the data active = inhibition above about 9.5%
PLCb3 confirm – PLC-beta3 inhibitor confirmation, biochemical, fluorescence, purified enzyme; shares compounds with PLC-gamma1 inh; fluorogenic substrate fluorescence; inhibition, % at 12.3 µM; 1% of 3,300 active; AID 743261, 2014
Active calls of the source: *. Cut-off read from the data, not from the text of the source, unless noted: active = inhibition above about 11%; inactive = the rest.

Results for O=C(NCCCN1CCC(Cc2ccccc2)CC1)C1CCN(S(=O)(=O)N2CCOCC2)CC1 ?
PLC-gamma1 inh: -1.5; DDE Tn7 FP inh: 3.6; PLC-beta3 inh: 2.1; FID counter: 9.0; Tn6 DDE FP: 7.7

Results for Cc1cc(Cl)ccc1OCC(=O)N1CCCN(C(=O)COc2ccc(Cl)cc2C)CC1 ?
PLC-gamma1 inh: 10.1*; DDE Tn7 FP inh: -14.2; PLC-beta3 inh: 3.6; FID counter: -24.8; Tn6 DDE FP: -8.2; PLCg1 ctr: -9.4; PLCb3 confirm: -3.7

What do the screens show for `CCOc1ccccc1CNc1ccc(O)cc1`?
PLC-gamma1 inh: -16.9; DDE Tn7 FP inh: 3.7; PLC-beta3 inh: -23.0; FID counter: -4.6; Tn6 DDE FP: 2.6

What do the screens show for `CCOCCCNC(=O)C1(O)c2ccccc2NC(=O)N1c1ccc(Cl)c(Cl)c1` (configuration not stated)?
PLC-gamma1 inh: 0.6; DDE Tn7 FP inh: 6.0; PLC-beta3 inh: 1.4; FID counter: -11.1; Tn6 DDE FP: 5.2

How did O=C(Nc1ccccc1Cl)c1cc(C2CCCN(C(=O)CCc3ccccc3)C2)on1 (configuration not stated) do in these assays?
PLC-gamma1 inh: 9.8*; DDE Tn7 FP inh: -1.9; PLC-beta3 inh: 3.3; Tn6 DDE FP: -6.2; PLCg1 ctr: -1.0; PLCb3 confirm: -0.1

Results for Cc1ccc(NC(=O)CSc2nnc(C3CCCCC3)n2N)cc1F ?
PLC-gamma1 inh: 13.2*; DDE Tn7 FP inh: -4.8; PLC-beta3 inh: 3.1; FID counter: -16.0; Tn6 DDE FP: -4.3; PLCg1 ctr: -2.9; PLCb3 confirm: 0.7

Results for Cn1c(=O)oc2cc(S(=O)(=O)N3CCN(c4ccccc4)CC3)ccc21 ?
PLC-gamma1 inh: 10.6*; DDE Tn7 FP inh: 1.0; PLC-beta3 inh: 3.9; FID counter: 1.2; Tn6 DDE FP: 4.8; PLCg1 ctr: 6.8; PLCb3 confirm: 2.5

How did Cc1cc(Cl)ccc1OC(C)C(=O)N1CCCN(C(=O)C(C)Oc2ccc(Cl)cc2C)CC1 (configuration not stated) do in these assays?
PLC-gamma1 inh: 10.4*; DDE Tn7 FP inh: 1.1; PLC-beta3 inh: 4.5; FID counter: -24.7; Tn6 DDE FP: -14.7; PLCg1 ctr: -5.4; PLCb3 confirm: -4.4

Results for OC(CN1CCCCC1)CN1CCCCC1 ?
PLC-gamma1 inh: 11.0*; DDE Tn7 FP inh: -4.0; PLC-beta3 inh: -94.8; FID counter: 5.8; Tn6 DDE FP: 3.7; PLCg1 ctr: -3.4; PLCb3 confirm: 0.2

What do the screens show for `CCOC(=O)N1CCN(C(=O)CNC(=O)c2ccccc2F)CC1`?
PLC-gamma1 inh: 4.2; DDE Tn7 FP inh: -1.6; PLC-beta3 inh: 4.1; Tn6 DDE FP: -5.3

How did CCN(CC)CCN(C(=O)c1ccc2ccccc2c1)c1nc2ccc(F)cc2s1 do in these assays?
PLC-gamma1 inh: 1.0; DDE Tn7 FP inh: -3.6; PLC-beta3 inh: -8.2; FID counter: -1.1; Tn6 DDE FP: -1.2

What do the screens show for `O=C(Nc1ccc(F)c(F)c1)C1CCCCC1`?
PLC-gamma1 inh: 0.3; DDE Tn7 FP inh: 1.8; PLC-beta3 inh: 4.2; Tn6 DDE FP: -3.4

What do the screens show for `O=[N+]([O-])c1ccc2nc(SCc3cn4cc(Cl)ccc4n3)[nH]c2c1`?
PLC-gamma1 inh: 3.5; DDE Tn7 FP inh: -1.8; PLC-beta3 inh: 3.0; FID counter: 3.3; Tn6 DDE FP: -8.0

Results for Cc1c(C(=O)O)sc2ncn(C)c(=O)c12 ?
PLC-gamma1 inh: 14.0*; DDE Tn7 FP inh: -2.1; PLC-beta3 inh: 6.6; FID counter: 5.9; Tn6 DDE FP: 0.0; PLCg1 ctr: -6.7; PLCb3 confirm: -5.8

Compound activity: PubChem BioAssay, The Scripps Research Institute Molecular Screening Center
